Assay results from ChEMBL document CHEMBL3244237, “Differences in antischistosomal and mutagenic properties between an isothiocyano- and an isocyanonitrodiphenylamine” (J Med Chem, 1977).

Experiments:
Schistosoma japonicum [1] = test: Antischistosomal activity against Schistosoma japonicum infected mouse assessed as reduction in number of worms at 125 mg/kg, po single dose; format: functional
Schistosoma japonicum [2] = test: Antischistosomal activity against Schistosoma japonicum infected mouse assessed as mouse with parasital cures at 500 mg/kg, po single dose; format: functional
Salmonella typhimurium [3] = test: Mutagenic activity in Salmonella typhimurium TA-100 at 17 nmol/plate by Ames test; format: toxicity, organism-based; conditions: salmonella enterica subsp. enterica serovar typhimurium
Outline: (§1)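 Ames plate-incorporation assay in Salmonella typhimurium TA-98 or TA-100 without rat liver S9. Compound was dissolved in Me2SO, with final Me2SO held at 0.1 mL per 15 mL medium on every plate, controls included. The top level tested was near that giving 10% growth inhibition. Read-out was revertant count in excess of solvent controls.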

Salmonella typhimurium [4] = test: Mutagenic activity in Salmonella typhimurium TA-100 at 60 nmol/plate by Ames test in presence of rat liver microsomes S9 fraction; format: toxicity, organism-based; conditions: salmonella enterica subsp. enterica serovar typhimurium
Outline: as §1, with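 “with” for “without”, “microsomal S9 fraction.” for “S9.”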

Schistosoma japonicum [5] = test: Antischistosomal activity against Schistosoma japonicum infected mouse assessed as mouse with parasital cures at 250 mg/kg, po single dose; format: functional
Schistosoma japonicum [6] = test: Antischistosomal activity against Schistosoma japonicum infected mouse assessed as reduction in number of worms at 500 mg/kg, po single dose; format: functional
Salmonella typhimurium [7] = test: Mutagenic activity in Salmonella typhimurium TA-100 at 17 nmol/plate by Ames test in presence of rat liver microsomes S9 fraction; format: toxicity, organism-based; conditions: salmonella enterica subsp. enterica serovar typhimurium
Outline: as §1, with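 “with” for “without”, “microsomal S9 fraction.” for “S9.”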

Salmonella typhimurium [8] = test: Mutagenic activity in Salmonella typhimurium TA-98 at 17 nmol/plate by Ames test; format: toxicity, organism-based; conditions: salmonella enterica subsp. enterica serovar typhimurium; outline: as §1
Schistosoma japonicum [9] = test: Antischistosomal activity against Schistosoma japonicum infected mouse assessed as reduction in number of worms at 250 mg/kg, po single dose; format: functional
Salmonella typhimurium [10] = test: Mutagenic activity in Salmonella typhimurium TA-98 at 17 nmol/plate by Ames test in presence of rat liver microsomes S9 fraction; format: toxicity, organism-based; conditions: salmonella enterica subsp. enterica serovar typhimurium
Outline: as §1, with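 “with” for “without”, “microsomal S9 fraction.” for “S9.”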

Schistosoma japonicum [11] = test: Antischistosomal activity against Schistosoma japonicum infected mouse assessed as reduction in number of worms at 50 mg/kg, po single dose; format: functional
Schistosoma japonicum [12] = test: Antischistosomal activity against Schistosoma japonicum infected mouse assessed as mouse with parasital cures at 125 mg/kg, po single dose; format: functional
Salmonella typhimurium [13] = test: Mutagenic activity in Salmonella typhimurium TA-100 at 60 nmol/plate by Ames test; format: toxicity, organism-based; conditions: salmonella enterica subsp. enterica serovar typhimurium; outline: as §1
Salmonella typhimurium [14] = test: Mutagenic activity in Salmonella typhimurium TA-98 at 60 nmol/plate by Ames test in presence of rat liver microsomes S9 fraction; format: toxicity, organism-based; conditions: salmonella enterica subsp. enterica serovar typhimurium
Outline: as §1, with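 “with” for “without”, “microsomal S9 fraction.” for “S9.”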

Salmonella typhimurium [15] = test: Mutagenic activity in Salmonella typhimurium TA-98 at 60 nmol/plate by Ames test; format: toxicity, organism-based; conditions: salmonella enterica subsp. enterica serovar typhimurium; outline: as §1
Schistosoma japonicum [16] = test: Antischistosomal activity against Schistosoma japonicum infected mouse assessed as mouse with parasital cures at 50 mg/kg, po single dose; format: functional
Salmonella typhimurium [17] = test: Mutagenic activity in Salmonella typhimurium TA-98 at 158 nmol/plate by Ames test; format: toxicity, organism-based; conditions: salmonella enterica subsp. enterica serovar typhimurium
Schistosoma japonicum [18] = test: Antischistosomal activity against Schistosoma japonicum infected mouse assessed as mouse with parasital cures at 7 mg/kg, po single dose; format: functional
Salmonella typhimurium [19] = test: Mutagenic activity in Salmonella typhimurium TA-100 at 158 nmol/plate by Ames test in presence of rat liver microsomes S9 fraction; format: toxicity, organism-based; conditions: salmonella enterica subsp. enterica serovar typhimurium
Schistosoma japonicum [20] = test: Antischistosomal activity against Schistosoma japonicum infected mouse assessed as reduction in number of worms at 10 mg/kg, po single dose; format: functional
Salmonella typhimurium [21] = test: Mutagenic activity in Salmonella typhimurium TA-100 at 5 nmol/plate by Ames test; format: toxicity, organism-based; conditions: salmonella enterica subsp. enterica serovar typhimurium
Salmonella typhimurium [22] = test: Mutagenic activity in Salmonella typhimurium TA-98 at 16 nmol/plate by Ames test; format: toxicity, organism-based; conditions: salmonella enterica subsp. enterica serovar typhimurium
Salmonella typhimurium [23] = test: Mutagenic activity in Salmonella typhimurium TA-100 at 53 nmol/plate by Ames test; format: toxicity, organism-based; conditions: salmonella enterica subsp. enterica serovar typhimurium
Salmonella typhimurium [24] = test: Mutagenic activity in Salmonella typhimurium TA-98 at 16 nmol/plate by Ames test in presence of rat liver microsomes S9 fraction; format: toxicity, organism-based; conditions: salmonella enterica subsp. enterica serovar typhimurium
Salmonella typhimurium [25] = test: Mutagenic activity in Salmonella typhimurium TA-100 at 158 nmol/plate by Ames test; format: toxicity, organism-based; conditions: salmonella enterica subsp. enterica serovar typhimurium
Salmonella typhimurium [26] = test: Mutagenic activity in Salmonella typhimurium TA-98 at 53 nmol/plate by Ames test in presence of rat liver microsomes S9 fraction; format: toxicity, organism-based; conditions: salmonella enterica subsp. enterica serovar typhimurium
Schistosoma japonicum [27] = test: Antischistosomal activity against Schistosoma japonicum infected mouse assessed as reduction in number of worms at 7 mg/kg, po single dose; format: functional
Salmonella typhimurium [28] = test: Mutagenic activity in Salmonella typhimurium TA-100 at 16 nmol/plate by Ames test; format: toxicity, organism-based; conditions: salmonella enterica subsp. enterica serovar typhimurium
Salmonella typhimurium [29] = test: Mutagenic activity in Salmonella typhimurium TA-100 at 16 nmol/plate by Ames test in presence of rat liver microsomes S9 fraction; format: toxicity, organism-based; conditions: salmonella enterica subsp. enterica serovar typhimurium
Salmonella typhimurium [30] = test: Mutagenic activity in Salmonella typhimurium TA-100 at 53 nmol/plate by Ames test in presence of rat liver microsomes S9 fraction; format: toxicity, organism-based; conditions: salmonella enterica subsp. enterica serovar typhimurium
Salmonella typhimurium [31] = test: Mutagenic activity in Salmonella typhimurium TA-98 at 53 nmol/plate by Ames test; format: toxicity, organism-based; conditions: salmonella enterica subsp. enterica serovar typhimurium
Salmonella typhimurium [32] = test: Mutagenic activity in Salmonella typhimurium TA-98 at 158 nmol/plate by Ames test in presence of rat liver microsomes S9 fraction; format: toxicity, organism-based; conditions: salmonella enterica subsp. enterica serovar typhimurium
Salmonella typhimurium [33] = test: Mutagenic activity in Salmonella typhimurium TA-98 at 5 nmol/plate by Ames test; format: toxicity, organism-based; conditions: salmonella enterica subsp. enterica serovar typhimurium
Schistosoma japonicum [34] = test: Antischistosomal activity against Schistosoma japonicum infected mouse assessed as mouse with parasital cures at 10 mg/kg, po single dose; format: functional
Schistosoma japonicum [35] = test: Antischistosomal activity against Schistosoma japonicum infected mouse assessed as reduction in number of worms at 5 mg/kg, po single dose; format: functional
Salmonella typhimurium [36] = test: Mutagenic activity in Salmonella typhimurium TA-98 at 5 nmol/plate by Ames test in presence of rat liver microsomes S9 fraction; format: toxicity, organism-based; conditions: salmonella enterica subsp. enterica serovar typhimurium
Schistosoma japonicum [37] = test: Antischistosomal activity against Schistosoma japonicum infected mouse assessed as mouse with parasital cures at 5 mg/kg, po single dose; format: functional
Salmonella typhimurium [38] = test: Mutagenic activity in Salmonella typhimurium TA-100 at 5 nmol/plate by Ames test in presence of rat liver microsomes S9 fraction; format: toxicity, organism-based; conditions: salmonella enterica subsp. enterica serovar typhimurium
Schistosoma japonicum [39] = test: Antischistosomal activity against Schistosoma japonicum infected mouse assessed as mouse with parasital cures at 20 mg/kg, po single dose; format: functional
Schistosoma japonicum [40] = test: Antischistosomal activity against Schistosoma japonicum infected mouse assessed as reduction in number of worms at 20 mg/kg, po single dose; format: functional

O=C=Nc1ccc(Nc2ccc([N+](=O)[O-])cc2)cc1
inhibition in vivo at 125 mg/kg (Schistosoma japonicum [1]): 0%
Activity (Schistosoma japonicum [2]): 0%
Activity (Salmonella typhimurium [3]): Toxic
Activity (Salmonella typhimurium [4]): Toxic
Activity (Schistosoma japonicum [5]): 0%
inhibition in vivo at 500 mg/kg (Schistosoma japonicum [6]): 0%
Activity (Salmonella typhimurium [7]): Toxic
Activity (Salmonella typhimurium [8]): Toxic
inhibition in vivo at 250 mg/kg (Schistosoma japonicum [9]): 0%
Activity (Salmonella typhimurium [10]): Toxic
inhibition in vivo at 50 mg/kg (Schistosoma japonicum [11]): 0%
Activity (Schistosoma japonicum [12]): 0%
Activity (Salmonella typhimurium [13]): Toxic
Activity (Salmonella typhimurium [14]): Toxic
Activity (Salmonella typhimurium [15]): Toxic
Activity (Schistosoma japonicum [16]): 0%

O=[N+]([O-])c1ccc(Nc2ccc(N=C=S)cc2)cc1 [AMOSCANATE]
Activity (Salmonella typhimurium [17]): Non-toxic
Activity (Schistosoma japonicum [18]): 25%
Activity (Salmonella typhimurium [19]): Non-toxic
inhibition in vivo at 10 mg/kg (Schistosoma japonicum [20]): 99%
Activity (Salmonella typhimurium [21]): Non-toxic
Activity (Salmonella typhimurium [22]): Non-toxic
Activity (Salmonella typhimurium [23]): Non-toxic
Activity (Salmonella typhimurium [24]): Non-toxic
Activity (Salmonella typhimurium [25]): Non-toxic
Activity (Salmonella typhimurium [26]): Non-toxic
inhibition in vivo at 7 mg/kg (Schistosoma japonicum [27]): 82%
Activity (Salmonella typhimurium [28]): Non-toxic
Activity (Salmonella typhimurium [29]): Non-toxic
Activity (Salmonella typhimurium [30]): Non-toxic
Activity (Salmonella typhimurium [31]): Non-toxic
Activity (Salmonella typhimurium [32]): Non-toxic
Activity (Salmonella typhimurium [33]): Non-toxic
Activity (Schistosoma japonicum [34]): 92%
inhibition in vivo at 5 mg/kg (Schistosoma japonicum [35]): 68%
Activity (Salmonella typhimurium [36]): Non-toxic
Activity (Schistosoma japonicum [37]): 14%
Activity (Salmonella typhimurium [38]): Non-toxic
Activity (Schistosoma japonicum [39]): 100%
inhibition in vivo at 20 mg/kg (Schistosoma japonicum [40]): 100%
